Source: ChEMBL document CHEMBL4118097, “Selective Inhibitors of Dual Leucine Zipper Kinase (DLK, MAP3K12) with Activity in a Model of Alzheimer's Disease” (J Med Chem, 2017)

How the values were obtained:
[1] = target: Serine/threonine-protein kinase 17A (Homo sapiens) (UniProt Q9UEE5); assay: Inhibition of full length recombinant GST-tagged human DRAK1 expressed in baculovirus expression system at 1 uM by FRET assay relative to control
[2] = target: Serine/threonine-protein kinase DCLK2 (Homo sapiens) (UniProt Q8N568); assay: Inhibition of full length recombinant GST-tagged human DCAMKL2 expressed in baculovirus expression system at 1 uM by FRET assay relative to control
[3] = target: Dual specificity protein kinase CLK3 (Homo sapiens) (UniProt P49761); assay: Inhibition of full length recombinant GST-tagged human CLK3 expressed in baculovirus expression system at 1 uM by FRET assay relative to control
[4] = target: CDK7/Cyclin H/MNAT1 (Homo sapiens) (UniProt P51946+P50613+P51948); assay: Inhibition of recombinant full length His-tagged human CDK7/cyclin H/MNAT1 expressed in baculovirus expression system at 1 uM by FRET assay relative to control
[5] = target: Calcium/calmodulin-dependent protein kinase type II subunit alpha (Homo sapiens) (UniProt Q9UQM7); assay: Inhibition of CamK2alpha (unknown origin) at 1 uM by FRET assay relative to control
[6] = target: Mitogen-activated protein kinase kinase kinase 5 (Homo sapiens) (UniProt Q99683); assay: Inhibition of recombinant full length GST-tagged human ASK1 expressed in baculovirus expression system at 1 uM by FRET assay relative to control
Method in brief: (§1)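 Single-concentration screen at 1 μM in Life Technologies SelectScreen, across a 220-kinase panel. Z′-LYTE format measures phosphorylation of a labeled peptide by FRET. Results are reported as percent inhibition.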

[7] = target: Leukocyte tyrosine kinase receptor (Homo sapiens) (UniProt P29376); assay: Inhibition of recombinant GST-tagged human LTK cytoplasmic domain (440 to 864 residues) expressed in baculovirus expression system at 1 uM by FRET assay relative to control
Method in brief: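 Part of a 220-kinase panel run at a single concentration of 1 μM. Z′-LYTE format: phosphorylation of a labelled peptide read by FRET. Values reported as percent inhibition.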

[8] = target: Tyrosine-protein kinase JAK2 (Homo sapiens) (UniProt O60674); assay: Inhibition of recombinant GST-tagged human JAK2 catalytic domain (809 to 1153 residues) expressed in baculovirus expression system at 1 uM by FRET relative to control
Method in brief: (§2)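 Single-point screen at 1 μM compound in a 220-kinase panel run by Life Technologies (SelectScreen). Z′-LYTE format: phosphorylation of a labeled peptide substrate read by FRET. Values are reported as percent inhibition.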

[9] = target: Beta-adrenergic receptor kinase 1 (Homo sapiens) (UniProt P25098); assay: Inhibition of recombinant full length His-tagged human GRK2 expressed in baculovirus expression system at 1 uM by FRET relative to control
[10] = target: Fibroblast growth factor receptor 1 (Homo sapiens) (UniProt P11362); assay: Inhibition of recombinant His-tagged human FGFR1 cytoplasmic domain expressed in baculovirus expression system at 1 uM by FRET assay relative to control; method in brief: as §2
[11] = target: Eukaryotic elongation factor 2 kinase (Homo sapiens) (UniProt O00418); assay: Inhibition of recombinant full length GST-tagged human eEF2K expressed in Escherichia coli at 1 uM by FRET assay relative to control
[12] = target: Phosphorylase b kinase gamma catalytic chain, liver/testis isoform (Homo sapiens) (UniProt P15735); assay: Inhibition of recombinant full length GST-tagged human PHKgamma2 expressed in baculovirus expression system at 1 uM by FRET assay relative to control; method in brief: as §1
[13] = target: 3-phosphoinositide-dependent protein kinase 1 (Homo sapiens) (UniProt O15530); assay: Inhibition of recombinant full length His-tagged human PDK1 expressed in baculovirus expression system at 1 uM by FRET assay relative to control
[14] = target: Mitogen-activated protein kinase 11 (Homo sapiens) (UniProt Q15759); assay: Inhibition of recombinant full length His-tagged human p38beta expressed in baculovirus expression system at 1 uM by FRET assay relative to control
[15] = target: Tyrosine-protein kinase Mer (Homo sapiens) (UniProt Q12866); assay: Inhibition of recombinant GST-tagged human Mer cytoplasmic domain expressed in baculovirus expression system at 1 uM by FRET assay relative to control; method in brief: as §2
[16] = target: Serine/threonine-protein kinase MARK1 (Homo sapiens) (UniProt Q9P0L2); assay: Inhibition of recombinant full Length GST-tagged human MARK1 expressed in baculovirus expression system at 1 uM by FRET assay relative to control; method in brief: as §1
[17] = target: TGF-beta receptor type-1 (Homo sapiens) (UniProt P36897); assay: Inhibition of recombinant full length N-terminal GST-tagged human TGFBR1 (200 to 503 residues) expressed in baculovirus expression system at 1 uM by FRET assay relative to control
[18] = target: Ribosomal protein S6 kinase alpha-3 (Homo sapiens) (UniProt P51812); assay: Inhibition of recombinant full length His-tagged human RSK2 expressed in baculovirus expression system at 1 uM by FRET assay relative to control
[19] = target: Ribosomal protein S6 kinase alpha-1 (Homo sapiens) (UniProt Q15418); assay: Inhibition of recombinant full length His-tagged human RSK1 expressed in baculovirus expression system at 1 uM by FRET assay relative to control
[20] = target: MAP kinase-activated protein kinase 5 (Homo sapiens) (UniProt Q8IW41); assay: Inhibition of full length recombinant His-tagged human PRAK expressed in baculovirus expression system at 1 uM by FRET assay relative to control
[21] = target: Mitogen-activated protein kinase kinase kinase 10 (Homo sapiens, UniProt Q02779); assay: Inhibition of recombinant human full length GST-tagged MLK2 expressed in baculovirus expression system by FRET assay
[22] = target: Muscarinic acetylcholine receptor M3 (Homo sapiens) (UniProt P20309); assay: Binding affinity to recombinant human M3 acetylcholine receptor at 10 uM relative to control
Method in brief: (§3)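 Broad radioligand-binding and enzyme screening panel covering 42 targets (biogenic amine and neuropeptide receptors, ion channels, neurotransmitter transporters, acetylcholinesterase). Single test concentration of 10 μM. Results expressed as binding relative to control, with a hit defined as >50% of control.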

[23] = target: Neuronal acetylcholine receptor; alpha4/beta2 (Homo sapiens) (UniProt P17787+P43681); assay: Binding affinity to alpha4beta2 nAChR (unknown origin) receptor at 10 uM relative to control; format: protein-complex assay; method in brief: as §3
[24] = target: 5-hydroxytryptamine receptor 2A (Homo sapiens) (UniProt P28223); assay: Binding affinity to 5HT2A receptor (unknown origin) receptor at 10 uM relative to control; method in brief: as §3
[25] = target: 5-hydroxytryptamine receptor 3A (Homo sapiens) (UniProt P46098); assay: Binding affinity to 5HT3 receptor (unknown origin) receptor at 10 uM relative to control; method in brief: as §3
[26] = target: Sodium-dependent noradrenaline transporter (Homo sapiens) (UniProt P23975); assay: Binding affinity to recombinant human norepinephrine transporter at 10 uM relative to control; method in brief: as §3
[27] = target: Sodium-dependent dopamine transporter (Homo sapiens) (UniProt Q01959); assay: Binding affinity to recombinant human dopamine transporter at 10 uM relative to control; method in brief: as §3

Eukaryotic elongation factor 2 kinase (Homo sapiens), sequence (O00418 whole entry, canonical isoform): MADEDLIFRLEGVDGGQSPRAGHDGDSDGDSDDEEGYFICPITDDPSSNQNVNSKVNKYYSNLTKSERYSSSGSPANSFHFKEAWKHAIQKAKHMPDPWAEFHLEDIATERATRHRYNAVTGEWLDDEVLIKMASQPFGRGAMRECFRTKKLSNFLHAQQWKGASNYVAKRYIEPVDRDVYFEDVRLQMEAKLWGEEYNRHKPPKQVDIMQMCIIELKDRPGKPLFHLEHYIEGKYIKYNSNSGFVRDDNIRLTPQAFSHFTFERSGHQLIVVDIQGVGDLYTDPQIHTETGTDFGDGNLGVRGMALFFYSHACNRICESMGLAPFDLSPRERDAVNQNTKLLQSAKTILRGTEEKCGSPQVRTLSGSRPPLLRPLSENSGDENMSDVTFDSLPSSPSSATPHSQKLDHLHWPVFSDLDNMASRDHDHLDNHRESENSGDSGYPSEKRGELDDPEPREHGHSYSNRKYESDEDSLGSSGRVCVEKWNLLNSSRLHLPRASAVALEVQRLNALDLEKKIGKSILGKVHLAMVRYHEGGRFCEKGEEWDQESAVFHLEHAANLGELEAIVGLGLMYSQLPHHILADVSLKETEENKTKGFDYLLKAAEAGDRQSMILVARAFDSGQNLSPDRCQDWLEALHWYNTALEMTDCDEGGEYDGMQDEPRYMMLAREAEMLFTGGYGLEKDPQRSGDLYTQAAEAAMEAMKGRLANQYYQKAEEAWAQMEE
Serine/threonine-protein kinase DCLK2 (Homo sapiens), sequence (Q8N568 whole entry): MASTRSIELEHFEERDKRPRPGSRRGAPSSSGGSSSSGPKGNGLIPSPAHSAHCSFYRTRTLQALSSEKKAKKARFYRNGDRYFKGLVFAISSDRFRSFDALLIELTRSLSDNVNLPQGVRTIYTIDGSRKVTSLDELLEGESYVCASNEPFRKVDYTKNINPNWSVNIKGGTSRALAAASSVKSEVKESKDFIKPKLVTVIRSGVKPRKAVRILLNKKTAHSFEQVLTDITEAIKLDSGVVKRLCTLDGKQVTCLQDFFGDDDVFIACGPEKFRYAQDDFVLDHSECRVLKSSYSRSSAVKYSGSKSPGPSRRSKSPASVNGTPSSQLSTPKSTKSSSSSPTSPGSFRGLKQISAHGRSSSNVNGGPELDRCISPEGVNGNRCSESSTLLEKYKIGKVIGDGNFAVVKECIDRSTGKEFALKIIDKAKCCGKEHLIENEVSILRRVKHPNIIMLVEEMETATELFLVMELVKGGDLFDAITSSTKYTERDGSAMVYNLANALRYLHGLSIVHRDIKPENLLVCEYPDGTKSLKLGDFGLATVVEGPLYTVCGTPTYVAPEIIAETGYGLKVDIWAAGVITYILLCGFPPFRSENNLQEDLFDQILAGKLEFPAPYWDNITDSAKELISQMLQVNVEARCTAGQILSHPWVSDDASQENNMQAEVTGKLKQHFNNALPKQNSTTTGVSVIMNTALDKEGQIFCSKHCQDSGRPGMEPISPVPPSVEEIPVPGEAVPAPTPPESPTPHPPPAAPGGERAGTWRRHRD
Fibroblast growth factor receptor 1 (Homo sapiens), sequence (P11362 22-822 limits assumed): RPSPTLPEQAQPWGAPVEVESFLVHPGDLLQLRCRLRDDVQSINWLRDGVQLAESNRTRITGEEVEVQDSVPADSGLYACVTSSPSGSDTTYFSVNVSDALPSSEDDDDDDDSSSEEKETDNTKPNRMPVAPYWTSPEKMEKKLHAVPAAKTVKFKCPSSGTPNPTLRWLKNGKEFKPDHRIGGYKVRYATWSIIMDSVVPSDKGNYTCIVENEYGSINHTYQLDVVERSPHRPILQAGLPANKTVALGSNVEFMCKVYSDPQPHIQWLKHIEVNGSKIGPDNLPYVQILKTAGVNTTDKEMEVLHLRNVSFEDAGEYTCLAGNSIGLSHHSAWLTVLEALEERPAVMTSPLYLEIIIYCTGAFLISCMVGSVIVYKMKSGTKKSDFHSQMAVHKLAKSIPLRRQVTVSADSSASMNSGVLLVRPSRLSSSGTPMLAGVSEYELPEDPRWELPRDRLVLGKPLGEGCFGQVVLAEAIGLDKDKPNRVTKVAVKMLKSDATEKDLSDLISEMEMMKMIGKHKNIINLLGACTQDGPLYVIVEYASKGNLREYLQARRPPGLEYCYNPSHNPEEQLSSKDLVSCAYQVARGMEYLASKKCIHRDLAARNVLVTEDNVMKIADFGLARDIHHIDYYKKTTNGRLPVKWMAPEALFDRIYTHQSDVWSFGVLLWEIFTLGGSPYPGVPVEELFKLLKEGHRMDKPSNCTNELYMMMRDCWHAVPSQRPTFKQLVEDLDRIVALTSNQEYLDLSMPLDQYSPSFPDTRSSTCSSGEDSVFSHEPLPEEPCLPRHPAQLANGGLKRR
Ribosomal protein S6 kinase alpha-3 (Homo sapiens), sequence (P51812 whole entry): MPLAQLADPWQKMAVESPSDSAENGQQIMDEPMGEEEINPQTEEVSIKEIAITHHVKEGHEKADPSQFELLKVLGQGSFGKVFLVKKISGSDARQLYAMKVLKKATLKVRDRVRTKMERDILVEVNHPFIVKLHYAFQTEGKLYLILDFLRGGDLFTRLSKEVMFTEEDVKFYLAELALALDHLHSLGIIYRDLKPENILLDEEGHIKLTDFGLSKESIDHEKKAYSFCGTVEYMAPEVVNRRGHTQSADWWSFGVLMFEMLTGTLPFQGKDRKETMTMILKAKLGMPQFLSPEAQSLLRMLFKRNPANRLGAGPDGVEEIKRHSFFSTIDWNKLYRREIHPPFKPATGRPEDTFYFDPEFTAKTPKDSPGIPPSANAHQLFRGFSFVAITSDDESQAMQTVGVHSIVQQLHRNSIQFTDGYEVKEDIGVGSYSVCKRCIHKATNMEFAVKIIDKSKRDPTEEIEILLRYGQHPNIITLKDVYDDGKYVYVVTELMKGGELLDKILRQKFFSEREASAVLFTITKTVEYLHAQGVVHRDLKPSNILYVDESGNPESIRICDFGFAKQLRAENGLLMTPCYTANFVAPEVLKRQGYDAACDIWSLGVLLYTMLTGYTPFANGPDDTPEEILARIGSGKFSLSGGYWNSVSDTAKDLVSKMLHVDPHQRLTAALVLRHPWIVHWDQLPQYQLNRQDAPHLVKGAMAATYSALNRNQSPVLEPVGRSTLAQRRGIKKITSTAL
Muscarinic acetylcholine receptor M3 (Homo sapiens), sequence (P20309 whole entry, looked up): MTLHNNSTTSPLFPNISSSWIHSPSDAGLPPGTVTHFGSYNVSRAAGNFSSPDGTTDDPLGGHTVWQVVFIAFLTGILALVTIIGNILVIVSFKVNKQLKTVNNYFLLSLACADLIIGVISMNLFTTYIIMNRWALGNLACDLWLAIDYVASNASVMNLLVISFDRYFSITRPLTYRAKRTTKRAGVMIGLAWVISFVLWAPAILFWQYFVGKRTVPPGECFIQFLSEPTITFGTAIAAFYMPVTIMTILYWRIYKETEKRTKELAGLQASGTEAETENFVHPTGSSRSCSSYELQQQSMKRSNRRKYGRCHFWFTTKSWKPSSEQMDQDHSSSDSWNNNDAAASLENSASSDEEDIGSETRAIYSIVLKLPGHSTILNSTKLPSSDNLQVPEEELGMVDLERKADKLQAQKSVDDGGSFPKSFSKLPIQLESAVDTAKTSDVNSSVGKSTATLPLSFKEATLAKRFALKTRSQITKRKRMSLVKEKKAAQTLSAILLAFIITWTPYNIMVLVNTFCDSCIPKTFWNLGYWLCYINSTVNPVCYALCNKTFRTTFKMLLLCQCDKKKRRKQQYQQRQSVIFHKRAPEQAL
Tyrosine-protein kinase Mer (Homo sapiens), sequence (Q12866 whole entry, the tested form may be a part): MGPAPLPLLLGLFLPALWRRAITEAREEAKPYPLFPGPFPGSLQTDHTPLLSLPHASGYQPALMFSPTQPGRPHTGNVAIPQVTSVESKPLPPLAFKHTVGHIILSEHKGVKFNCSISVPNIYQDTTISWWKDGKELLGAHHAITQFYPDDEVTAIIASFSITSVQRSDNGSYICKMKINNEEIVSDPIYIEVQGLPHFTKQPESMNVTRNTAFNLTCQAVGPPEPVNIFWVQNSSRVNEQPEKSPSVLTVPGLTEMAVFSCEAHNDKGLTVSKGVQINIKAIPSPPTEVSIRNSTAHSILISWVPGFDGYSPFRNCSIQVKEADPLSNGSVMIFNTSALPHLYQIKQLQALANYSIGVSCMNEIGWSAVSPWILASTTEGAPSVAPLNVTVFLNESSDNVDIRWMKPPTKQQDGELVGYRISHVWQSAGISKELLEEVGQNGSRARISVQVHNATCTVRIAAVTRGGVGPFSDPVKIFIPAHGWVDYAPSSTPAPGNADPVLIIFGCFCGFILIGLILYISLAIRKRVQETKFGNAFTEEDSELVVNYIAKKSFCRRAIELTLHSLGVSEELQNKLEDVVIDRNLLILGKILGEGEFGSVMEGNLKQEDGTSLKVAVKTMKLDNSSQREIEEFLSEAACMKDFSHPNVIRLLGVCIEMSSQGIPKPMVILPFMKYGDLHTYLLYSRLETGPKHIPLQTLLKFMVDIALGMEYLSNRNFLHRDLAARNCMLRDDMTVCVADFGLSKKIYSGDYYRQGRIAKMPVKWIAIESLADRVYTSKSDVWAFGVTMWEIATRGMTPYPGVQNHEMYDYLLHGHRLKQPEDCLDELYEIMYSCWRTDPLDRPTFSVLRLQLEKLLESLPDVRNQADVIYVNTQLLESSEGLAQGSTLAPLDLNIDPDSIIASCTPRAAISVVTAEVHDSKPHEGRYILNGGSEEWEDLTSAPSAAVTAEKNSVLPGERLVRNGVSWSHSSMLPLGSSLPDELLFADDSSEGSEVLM
Mitogen-activated protein kinase 11 (Homo sapiens), sequence (Q15759 whole entry, the tested form may be a part): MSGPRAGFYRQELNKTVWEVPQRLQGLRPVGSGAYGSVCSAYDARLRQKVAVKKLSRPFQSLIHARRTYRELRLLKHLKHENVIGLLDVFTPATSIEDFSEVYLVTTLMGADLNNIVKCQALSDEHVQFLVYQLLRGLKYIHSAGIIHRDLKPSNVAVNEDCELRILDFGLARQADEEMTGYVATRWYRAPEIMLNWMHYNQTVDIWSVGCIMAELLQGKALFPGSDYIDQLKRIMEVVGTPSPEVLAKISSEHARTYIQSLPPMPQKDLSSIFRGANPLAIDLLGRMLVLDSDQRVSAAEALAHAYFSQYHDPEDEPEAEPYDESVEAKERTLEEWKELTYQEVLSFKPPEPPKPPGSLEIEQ

SMILES	inhibition [1]	inhibition [2]	inhibition [3]	inhibition [4]	inhibition [5]	inhibition [6]	inhibition [7]	inhibition [8]	inhibition [9]	inhibition [10]	inhibition [11]	inhibition [12]	inhibition [13]	inhibition [14]	inhibition [15]	inhibition [16]	inhibition [17]	inhibition [18]	inhibition [19]	inhibition [20]	also measured
CC(C)n1nc(-c2cnc(N)c(OC(F)(F)F)c2)cc1[C@H]1[C@@H]2CN(C3COC3)C[C@@H]21	5.2%	-1.6%	5.9%	28.6%	2.4%	-5.3%	9.8%	4.6%	-2.5%	2.4%	4.4%	1.7%	3.3%	9.3%	22.5%	11.4%	1.6%	2.8%	5.5%	8.1%	IC50 [21]: 7.88 µM; Activity [22]: > 50%; Activity [23]: > 50%; Activity [24]: > 50%; Activity [25]: > 50%; Activity [26]: > 50%; Activity [27]: > 50%
Nc1ncc(-c2cc([C@H]3[C@@H]4CN(C5COC5)C[C@@H]43)n(CC3CC3)n2)cc1C(F)(F)F	7.5%	-0.8%	-3.6%	15.7%	0.6%	3.1%	31.5%	20.4%	2.1%	3.4%	-5.1%	3.8%	-2.7%	2.5%	37%	12.1%	11.7%	2%	2.1%	-0.8%	IC50 [21]: 5.15 µM; Activity [22]: > 50%; Activity [23]: > 50%; Activity [24]: > 50%; Activity [25]: > 50%; Activity [26]: > 50%; Activity [27]: > 50%
